This is an account of results in ChEMBL document CHEMBL2169742, “Design, synthesis, and biological evaluation of novel transrepression-selective liver X receptor (LXR) ligands with 5,11-dihydro-5-methyl-11-methylene-6H-dibenz[b,e]azepin-6-one skeleton” (J Med Chem, 2012).

Data set [1] is described as follows: Induction of LPS-induced IL-6 production in LXRalpha,LXRbeta-deficient C57BL/6J mouse peritoneal macrophages at 3 uM incubated for 6 hrs prior to LPS-induction measured after 18 hrs by ELISA. The class given is cell-based. The conditions noted are these: peritoneal macrophage cell. Put shortly: (§1)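 Thioglycollate-elicited peritoneal macrophages came from 8–10-week LXRα/β-null mice on C57BL/6J background, harvested 4 days post-injection. They were adhered, rested 24 h and plated at 2 × 10⁵/well, then pretreated with compound 6 h before LPS 10 ng/mL. Supernatant mIL-6 was measured by ELISA after 18 h; means ± SE of ≥3 independent measurements, ANOVA.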
Background: In an ELISA, binding on a coated surface is turned into a signal by an enzyme label.

In data set [2] the target is T1, Oxysterols receptor LXR-beta (Homo sapiens, UniProt P55055).
T1 sequence (P55055 whole entry): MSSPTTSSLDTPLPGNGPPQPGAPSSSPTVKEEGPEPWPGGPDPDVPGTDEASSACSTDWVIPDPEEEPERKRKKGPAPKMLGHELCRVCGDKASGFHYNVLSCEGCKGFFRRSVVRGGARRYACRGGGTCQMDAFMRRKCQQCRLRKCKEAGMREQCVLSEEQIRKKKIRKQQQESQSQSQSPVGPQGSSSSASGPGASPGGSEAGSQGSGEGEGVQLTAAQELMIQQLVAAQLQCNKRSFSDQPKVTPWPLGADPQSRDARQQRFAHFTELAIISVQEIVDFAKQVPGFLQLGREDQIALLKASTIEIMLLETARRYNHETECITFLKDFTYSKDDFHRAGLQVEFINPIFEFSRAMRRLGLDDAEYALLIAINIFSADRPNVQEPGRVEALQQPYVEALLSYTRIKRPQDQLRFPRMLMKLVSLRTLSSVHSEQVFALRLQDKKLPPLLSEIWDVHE
Nature of the data set: Transactivational agonist activity at human LXRbeta transfected in HEK293 cells expressing CMX-Gal4N assessed as luciferase activity after 16 hrs by reporter gene assay relative to N-(4-(1,1,1,3,3,3-hexafluoro-2-hydroxypropan-2-yl)phenyl)-N-methylbenzamide. The class given is cell-based. To be noted: read-out: Efficacy. A general note: A reporter such as luciferase makes a cellular process visible.

For data set [3], the target named is T2, Oxysterols receptor LXR-alpha (Homo sapiens, UniProt Q13133).
T2 sequence (Q13133 whole entry): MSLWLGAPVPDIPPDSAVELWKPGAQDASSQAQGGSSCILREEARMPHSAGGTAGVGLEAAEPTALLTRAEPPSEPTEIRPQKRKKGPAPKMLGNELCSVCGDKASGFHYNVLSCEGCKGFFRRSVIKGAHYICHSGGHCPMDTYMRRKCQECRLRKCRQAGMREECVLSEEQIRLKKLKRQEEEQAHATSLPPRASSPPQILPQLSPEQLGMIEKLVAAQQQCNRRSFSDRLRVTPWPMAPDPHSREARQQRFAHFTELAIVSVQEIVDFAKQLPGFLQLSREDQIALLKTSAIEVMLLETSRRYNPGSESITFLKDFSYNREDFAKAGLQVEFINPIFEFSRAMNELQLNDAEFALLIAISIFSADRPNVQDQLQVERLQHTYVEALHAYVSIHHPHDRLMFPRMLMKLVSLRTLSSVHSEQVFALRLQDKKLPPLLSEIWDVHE
Briefly: Transactivational agonist activity at human LXRalpha transfected in HEK293 cells expressing CMX-Gal4N assessed as luciferase activity after 16 hrs by reporter gene assay relative to N-(4-(1,1,1,3,3,3-hexafluoro-2-hydroxypropan-2-yl)phenyl)-N-methylbenzamide. Type of data set: cell-based. To be noted: read-out: Efficacy.

Data set [4] is described as follows: Metabolic stability in human liver microsomes assessed as compound remaining at 0.1 uM by LC-MS/MS analysis. Type of data set: ADME, Microsome. To be noted: read-out: Stability. Put shortly: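 Human liver microsomes were incubated with compound at 0.1 μM. Percent parent remaining was quantified by LC/MS/MS; imipramine, propranolol, terfenadine and verapamil served as controls.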
(In general: Liver microsomes are a subcellular fraction often used to study metabolism.)

The nature of data set [5]: Permeability from apical to basal side of human Caco2 cells at 10 uM. Type of data set: ADME, cell-based. To be noted: Caco-2, read-out: permeability. An outline of the steps: (§2)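 Colchicine and ranitidine were low-permeability controls, propranolol the high-permeability control, labetalol the P-gp substrate control.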
Data set [6] can be described thus: Apparent permeability from apical to basal side of human Caco2 cells at 10 uM. Type of data set: ADME, cell-based. To be noted: Caco-2. Put shortly: as §2
The test system of data set [7] is Peritoneal macrophage cell. Nature of the data set: Inhibition of LPS-induced IL-1beta mRNA expression in LXRalpha-deficient C57BL/6J mouse peritoneal macrophages at 10 uM incubated for 6 hrs prior to LPS-challenge measured after 18 hrs by RT-PCR analysis. Type of data set: functional, cell-based. Put shortly: (§3)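 Thioglycollate-elicited peritoneal macrophages (wild-type C57BL/6J or LXRα-null, 8–10 weeks) were plated at 4 × 10⁶/well and pretreated with compound 6 h before LPS 100 ng/mL. Cells were harvested after 18 h. il-6 and il-1β mRNA were measured by real-time quantitative PCR, normalized to GAPDH.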

Data set [8] deals with T2, Oxysterols receptor LXR-alpha. Nature of the data set: Transactivational agonist activity at human LXRalpha transfected in HEK293 cells expressing CMX-Gal4N assessed as luciferase activity after 16 hrs by reporter gene assay. Type of data set: cell-based.
Data set [9] deals with Peritoneal macrophage cell. Nature of the data set: Inhibition of LPS-induced IL-6 production in LXRalpha,LXRbeta-deficient C57BL/6J mouse peritoneal macrophages at 10 uM incubated for 6 hrs prior to LPS-challenge measured after 18 hrs by ELISA. The class given is functional, cell-based. An outline of the steps: as §1
In a further data set the target is T3, Liver X receptor (Homo sapiens, UniProt Q13133+P55055).
T3 sequence (Q13133 whole entry): T2 sequence (Q13133 whole entry)
T3 sequence (P55055 whole entry): T1 sequence (P55055 whole entry)
Nature of the data set: Transrepressional activity at LXR in human TPA-activated THP1 cells assessed as inhibition of LPS-induced IL6 production incubated for 6 hrs prior to LPS-challenge measured after 18 hrs by ELISA. Type of data set: cell-based. To be noted: thp-1.

For data set [10], the target named is T1, Oxysterols receptor LXR-beta. Nature of the data set: Transactivational agonist activity at human LXRbeta transfected in HEK293 cells expressing CMX-Gal4N assessed as luciferase activity after 16 hrs by reporter gene assay. Type of data set: cell-based. An outline of the steps:
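Gal4-hLXRα or Gal4-hLXRβ chimera (15 ng) cotransfected with tk-MH100×4-luc reporter (50 ng) and CMX-β-gal (10 ng) into HEK293 cells by calcium phosphate. Luciferase was normalized to β-gal, in triplicate.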

Data set [11] can be described thus: Transrepressional activity at LXR in C57BL/6J mouse peritoneal macrophages assessed as inhibition of LPS-induced IL-1beta mRNA expression at 10 uM incubated for 6 hr prior to LPS-challenge measured after 18 hrs by RT-PCR analysis. An outline of the steps: as §3
Data set [12] is described as follows: Transrepressional activity at LXR in C57BL/6J mouse peritoneal macrophages assessed as inhibition of LPS-induced IL-6 mRNA expression at 10 uM incubated for 6 hr prior to LPS-challenge measured after 18 hrs by RT-PCR analysis. Put shortly: as §3
A short description of data set [13]: Induction of LPS-induced IL-6 production in LXRalpha,LXRbeta-deficient C57BL/6J mouse peritoneal macrophages at 10 uM incubated for 6 hrs prior to LPS-induction measured after 18 hrs by ELISA. The class given is cell-based. The conditions noted are these: peritoneal macrophage cell. Put shortly: as §1
In data set [14] the test system is Peritoneal macrophage cell. Nature of the data set: Inhibition of LPS-induced IL-6 mRNA expression in LXRalpha-deficient C57BL/6J mouse peritoneal macrophages at 10 uM incubated for 6 hrs prior to LPS-challenge measured after 18 hrs by RT-PCR analysis. The class given is functional, cell-based. An outline of the steps: as §3

pEC50, pIC50: −log10 of the molar value. The source made the active and inactive calls. The calls are words filed in the database; no cut-off is given here.

Turning to `O=S(=O)(c1ccccc1)N(CC(F)(F)F)c1ccc(C(O)(C(F)(F)F)C(F)(F)F)cc1` [T091317], the Activity result in data set [1] is reported as “Toxic”. Besides, the Emax in [2] is 118%; in [3] it was 124%.

`C=C1c2ccccc2C(=O)N(C)c2ccc(O)cc21`: the remaining at 0.1 µM in [4] was 87.8%. In addition, the values for the Papp A→B at 10 µM in data set [5] and in data set [6] were 84.3 ×10⁻⁶ cm/s and ≥ 20 ×10⁻⁶ cm/s, respectively.

A word on the pEC50: it is −log10 of the EC50, conventionally taken in molar units. Usually pIC50 stands for −log10 of the IC50, conventionally taken in molar units. As to `C=C1c2ccccc2C(=O)N(C)c2ccc(C(O)(C(F)(F)F)C(F)(F)F)cc21`, the inhibition result in [7], in data set [9] and in [14] was “inactive” throughout. Also, the pEC50 is 5.77 in [8] and 6.11 in data set [10]. In addition, the values for the Emax in data set [2] and in data set [3] were 73% and 45%, respectively. For the same molecule, the pIC50 at Liver X receptor is 5.24. The inhibition entry in data set [11] and in [12] was “Active” throughout. In addition, in data set [13], the Activity entry is on record as “Toxic”.
